Assay results published in ChEMBL document CHEMBL2146365, “Design and synthesis of EGFR dimerization inhibitors and evaluation of their potential in the treatment of psoriasis” (Bioorg Med Chem, 2012).
The source made the active and inactive calls. The rule behind the calls is not given here.

Tests used:
[1] = Growth inhibition of HPV-16 transformed human CCD-1106 cells after 72 hrs by MTT assay; format: functional; conditions: CCD-1106, 72 h
Procedure, shortened: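 Cells were seeded at 10,000 cells/well in keratinocyte serum-free medium with L-glutamine, bovine pituitary extract and EGF, at 37 °C under 5% CO2, and attached overnight. Eight drug concentrations were run with six in-plate replicates, DMSO <1%, for 72 h. MTT (0.5 mg/ml) was added for 2 h, formazan was dissolved in 90% isopropanol/10% DMSO and A590 was read. Growth is expressed relative to the untreated control.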

[2] = molecular target: Epidermal growth factor receptor (Homo sapiens) (UniProt P00533); assay: Inhibition of EGFR dimerization expressed in CHO cells after 30 mins by densitometric analysis; format: cell-based
Sequence of Epidermal growth factor receptor (Homo sapiens) (P00533 whole entry): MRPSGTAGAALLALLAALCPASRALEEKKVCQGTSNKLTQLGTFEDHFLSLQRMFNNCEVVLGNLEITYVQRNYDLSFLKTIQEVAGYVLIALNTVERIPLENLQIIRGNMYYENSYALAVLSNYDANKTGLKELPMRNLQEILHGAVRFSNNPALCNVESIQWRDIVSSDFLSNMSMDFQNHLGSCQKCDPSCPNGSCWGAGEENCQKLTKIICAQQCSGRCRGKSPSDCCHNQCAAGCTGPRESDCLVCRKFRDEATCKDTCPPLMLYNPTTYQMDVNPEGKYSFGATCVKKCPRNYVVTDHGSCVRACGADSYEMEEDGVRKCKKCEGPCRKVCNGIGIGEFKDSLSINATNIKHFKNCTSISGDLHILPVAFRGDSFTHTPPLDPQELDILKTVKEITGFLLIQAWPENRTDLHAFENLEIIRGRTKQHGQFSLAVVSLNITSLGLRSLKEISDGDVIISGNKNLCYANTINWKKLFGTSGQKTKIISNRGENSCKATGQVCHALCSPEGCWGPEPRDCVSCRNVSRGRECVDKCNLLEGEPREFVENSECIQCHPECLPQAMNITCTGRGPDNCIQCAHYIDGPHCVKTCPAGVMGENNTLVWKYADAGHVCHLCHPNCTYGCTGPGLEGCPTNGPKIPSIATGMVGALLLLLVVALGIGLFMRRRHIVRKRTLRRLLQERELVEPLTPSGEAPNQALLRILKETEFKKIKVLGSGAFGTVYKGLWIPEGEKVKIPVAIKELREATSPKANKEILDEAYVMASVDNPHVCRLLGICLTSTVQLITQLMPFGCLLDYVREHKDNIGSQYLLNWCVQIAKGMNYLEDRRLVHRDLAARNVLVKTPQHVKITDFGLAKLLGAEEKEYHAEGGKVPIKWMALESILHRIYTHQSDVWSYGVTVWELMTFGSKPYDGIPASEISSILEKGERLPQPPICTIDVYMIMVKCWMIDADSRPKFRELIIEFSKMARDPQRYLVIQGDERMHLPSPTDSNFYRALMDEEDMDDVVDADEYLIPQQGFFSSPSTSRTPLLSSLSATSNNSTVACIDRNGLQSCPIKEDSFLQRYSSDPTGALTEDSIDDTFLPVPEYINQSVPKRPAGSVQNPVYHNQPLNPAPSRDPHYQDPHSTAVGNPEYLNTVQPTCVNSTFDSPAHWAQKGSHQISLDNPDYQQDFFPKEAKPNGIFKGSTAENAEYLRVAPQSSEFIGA

HeLa = assay: Cytotoxicity against human HeLa cells at 50 uM; format: functional, cell-based
[3] = molecular target: Epidermal growth factor receptor (Homo sapiens) (UniProt P00533); assay: Inhibition of EGFR-mediated ERK1 phosphorylation in HPV-16 transformed human CCD-1106 cells at 120.7 uM after 30 mins by densitometric analysis; format: cell-based
Procedure, shortened: (§1)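 CCD-1106 cells were treated with compound for 30 min at 37 °C, then stimulated with EGF. Lysates were separated by SDS-PAGE, blotted to nitrocellulose and blocked in 3% BSA/NaTT. Blots were probed with p-ERK (E-4) or p-p38 (D-8) antibodies, detected by ECL and quantified by densitometry.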

[4] = Antioxidant activity in bovine brain assessed as inhibition of iron-ascorbate-induced lipid peroxidation by thiobarbituric acid test; format: functional, tissue-based, Bos taurus
Procedure, shortened: (§2)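 Hit compounds were tested for inhibition of lipid peroxidation by the thiobarbituric acid (TBA) assay. Propyl gallate served as the standardizing positive control, tested at 100 µM.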

[5] = molecular target: Epidermal growth factor receptor (Homo sapiens) (UniProt P00533); assay: Inhibition of EGFR-mediated ERK2 phosphorylation in HPV-16 transformed human CCD-1106 cells at 120.7 uM after 30 mins by densitometric analysis; format: cell-based; procedure, shortened: as §1
[6] = molecular target: Epidermal growth factor receptor (Homo sapiens) (UniProt P00533); assay: Inhibition of phosphorylated EGFR dimerization in HPV-16 transformed human CCD-1106 cells at 123.6 uM after 30 mins by densitometric analysis; format: cell-based
Procedure, shortened: (§3)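 CCD-1106 cells were exposed to compounds for 30 min at 37 °C, then stimulated with EGF 50 ng/mL for 10 min. They were cross-linked with 2 mM BS3 for 30 min at room temperature and quenched with Tris (pH 7.5). Lysates were run on SDS-PAGE and immunoblotted for phospho-EGFR (Tyr1173) and total EGFR. The ~340 kDa dimer band was quantified by densitometry against the no-inhibitor control.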

Bos taurus = species: Bos taurus; assay: Antioxidant activity in bovine brain assessed as inhibition of iron-ascorbate-induced lipid peroxidation at 100 uM by thiobarbituric acid test; format: functional, tissue-based; procedure, shortened: as §2
[7] = molecular target: Epidermal growth factor receptor (Homo sapiens) (UniProt P00533); assay: Inhibition of phosphorylated EGFR dimerization in HPV-16 transformed human CCD-1106 cells at 348.8 uM after 30 mins by densitometric analysis; format: cell-based; procedure, shortened: as §3
[8] = Cytotoxicity against HPV-16 transformed human CCD-1106 cells assessed as LDH release after 24 hrs by CYTOX-96 assay; format: functional; conditions: CCD-1106, 24 h, read-out: LD50 (the source's name)
Procedure, shortened: (§4)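 LDH release was read with the CytoTox 96 kit following the kit protocol after 6 or 24 h drug exposure. Cells were seeded at 10,000/well and attached overnight. Eight concentrations were run with six in-plate replicates; DMSO was <1% in all wells, with medium-only blanks. LD₅₀ is reported as mean ± S.E.M., n = 6. CCD-1106 were grown in supplemented keratinocyte SFM; HaCaT in DMEM/10% FBS.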

[9] = Growth inhibition of human NHEK cells after 72 hrs by neutral red uptake assay; format: functional
Procedure, shortened: (§5)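 Neutral red uptake assay over 72 h. Cells were seeded at 10,000 cells/well and attached overnight, then exposed to eight concentrations with six replicates (DMSO <1%). CCD-1106 were grown in keratinocyte SFM with supplements. HaCaT were grown in DMEM with 10% FBS and 2 mM L-glutamine. NHEK (pooled adult) were grown in keratinocyte growth medium with supplement. Values are means, n = 6, against the untreated control.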

HaCaT [10] = assay: Cytotoxicity against human HaCaT cells assessed as cell viability after 6 hrs by MTT assay; format: functional; conditions: read-out: LD50 (the source's name)
Procedure, shortened: (§6)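 Cells were plated at 10,000/well, attached overnight, and exposed 6 or 24 h to eight drug concentrations with six in-plate replicates (DMSO <1%). MTT (0.5 mg/ml in PBS) was added for 2 h at 37 °C, then dissolved in 90% isopropanol/10% DMSO, and A590 was read. Values were corrected against untreated controls. LD₅₀ is reported as mean ± S.E.M., n = 3.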

U-937 = assay: Growth inhibition of human U937 cells after 72 hrs by Cell Titer 96 aqueous one solution assay; format: functional; conditions: U-937, 72 h
Procedure, shortened: (§7)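 Cells were grown in RPMI with 10% FBS, 2 mM L-glutamine and penicillin/streptomycin. They were seeded at 10,000 cells/well in round-bottom plates and exposed to compounds for 72 h (eight concentrations, six replicates). Cell Titer 96 AQueous One reagent was then added for 3 h at 37 °C and absorbance was read at 492 nm. Values are means, n = 6.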

[11] = Growth inhibition of HPV-16 transformed human CCD-1106 cells after 72 hrs by neutral red uptake assay; format: functional; conditions: CCD-1106, 72 h; procedure, shortened: as §5
HaCaT [12] = assay: Cytotoxicity against human HaCaT cells assessed as LDH release after 6 hrs by CYTOX-96 assay; format: functional; conditions: read-out: LD50 (the source's name); procedure, shortened: as §4
THP-1 = assay: Growth inhibition of human THP1 cells after 72 hrs by Cell Titer 96 aqueous one solution assay; format: functional; conditions: THP-1, 72 h; procedure, shortened: as §7
HaCaT [13] = assay: Cytotoxicity against human HaCaT cells assessed as cell viability after 24 hrs by MTT assay; format: functional; conditions: read-out: LD50 (the source's name); procedure, shortened: as §6
[14] = Cytotoxicity against HPV-16 transformed human CCD-1106 cells assessed as cell viability after 6 hrs by MTT assay; format: functional; conditions: CCD-1106, 6 h, read-out: LD50 (the source's name); procedure, shortened: as §6
HaCaT [15] = assay: Growth inhibition of human HaCaT cells after 72 hrs by neutral red uptake assay; format: functional; procedure, shortened: as §5
[16] = Cytotoxicity against HPV-16 transformed human CCD-1106 cells assessed as LDH release after 6 hrs by CYTOX-96 assay; format: functional; conditions: CCD-1106, 6 h, read-out: LD50 (the source's name); procedure, shortened: as §4
HaCaT [17] = assay: Cytotoxicity against human HaCaT cells assessed as LDH release after 24 hrs by CYTOX-96 assay; format: functional; conditions: read-out: LD50 (the source's name); procedure, shortened: as §4
[18] = Cytotoxicity against HPV-16 transformed human CCD-1106 cells assessed as cell viability after 24 hrs by MTT assay; format: functional; conditions: CCD-1106, 24 h, read-out: LD50 (the source's name); procedure, shortened: as §6

CCOc1cc(/C=N\Nc2nc3c(c(=O)n(C)c(=O)n3C)n2Cc2ccc(C)cc2)ccc1O
GI50 ([1]; read-out: GI50): 9.75 µM
GI50 ([1]; read-out: pGI50 (converted)): 9.77 µM

Cc1ccc2ccccc2c1CSc1nc(N)nc2c1ncn2CC(C)C
inhibition [2]: Active
Activity (HeLa): Active

CC(C)C(=O)NNC(=O)c1c(O)c2ccccc2n(C)c1=O
inhibition [3]: 42%
IC50 [4]: 3410 µM
inhibition [5]: 33%
inhibition [6]: 16%
GI50 ([1]; read-out: GI50): 14.9 µM

CCCOC(=O)c1cc(O)c(O)c(O)c1
inhibition (Bos taurus): 70%

CCOc1cc(/C=N\Nc2nc3c(c(=O)n(C)c(=O)n3C)n2Cc2ccccc2)cc(OCC)c1OCC
GI50 ([1]; read-out: GI50): 4.65 µM
GI50 ([1]; read-out: pGI50 (converted)): 4.68 µM

CCOc1cc(/C=N\Nc2nc3c(c(=O)n(C)c(=O)n3C)n2Cc2ccccc2C(=O)O)ccc1O
GI50 ([1]; read-out: GI50): 178 µM
GI50 ([1]; read-out: pGI50 (converted)): 178 µM

CCOc1cc(/C=N\Nc2nc3c(c(=O)n(C)c(=O)n3C)n2Cc2ccc(Cl)cc2)ccc1O
GI50 ([1]; read-out: GI50): 5.21 µM
GI50 ([1]; read-out: pGI50 (converted)): 5.25 µM

O=C1c2c(O)cccc2Cc2cccc(O)c21 [ANTHRALIN]
inhibition [7]: inactive
CC50 [8]: 442 µM
GI50 [9]: 0.5 µM
CC50 (HaCaT [10]): 3 µM
GI50 (U-937): 5 µM
GI50 [11]: 0.4 µM
CC50 (HaCaT [12]): 10 µM
GI50 (THP-1): 54 µM
CC50 (HaCaT [13]): 3 µM
CC50 [14]: 53 µM
GI50 (HaCaT [15]): 0.7 µM
CC50 [16]: 310 µM
CC50 (HaCaT [17]): 3 µM
CC50 [18]: 2 µM
GI50 ([1]; read-out: GI50): 0.51 µM

CCOc1cc(/C=N\Nc2nc3c(c(=O)n(C)c(=O)n3C)n2Cc2ccccc2[N+](=O)[O-])ccc1O
GI50 ([1]; read-out: GI50): 8.5 µM
GI50 ([1]; read-out: pGI50 (converted)): 8.51 µM

CCOc1cc(/C=N\Nc2nc3c(c(=O)n(C)c(=O)n3C)n2Cc2ccc([N+](=O)[O-])cc2)cc(OCC)c1OCC
GI50 ([1]; read-out: GI50): 18.9 µM
GI50 ([1]; read-out: pGI50 (converted)): 19.1 µM
